ChEMBL document CHEMBL4152188, “Design, synthesis and biological evaluation of C(4) substituted monobactams as antibacterial agents against multidrug-resistant Gram-negative bacteria” (Eur J Med Chem, 2018)

Experiments:
Format in all cases: functional
[1] = system: Pseudomonas aeruginosa; experiment: Selectivity index, ratio of MIC for against IMP-4 producing Pseudomonas aeruginosa isolate 209321 to MIC for against IMP-4 producing Pseudomonas aeruginosa isolate 209321 in presence of BPL
[2] = system: Klebsiella pneumoniae; experiment: Antibacterial activity against KPC-2 producing Klebsiella pneumoniae isolate 209735 after 18 hrs in presence of BPL by CLSI broth microdilution method; settings: isolate 209735, 18 h
In short: (§1)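 CLSI broth microdilution against clinical isolates (ESBL E. coli, KPC-2 MDR K. pneumoniae, IMP-4 MDR P. aeruginosa; five per species). Iron limitation: Mueller-Hinton broth supplemented with 16 mg/liter 2,2'-bipyridyl to complex iron and induce iron uptake systems. Read-out: MIC.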

[3] = system: Pseudomonas aeruginosa; experiment: Antibacterial activity against IMP-4 producing Pseudomonas aeruginosa isolate 207272 after 18 hrs in presence of BPL by CLSI broth microdilution method; settings: isolate 207272, 18 h; in short: as §1
[4] = system: Escherichia coli; experiment: Antibacterial activity against Escherichia coli isolate 210737 after 18 hrs by CLSI broth microdilution method; settings: isolate 210737, 18 h
[5] = system: Escherichia coli; experiment: Antibacterial activity against extended-spectrum beta-lactamase producing Escherichia coli isolate 212648 after 18 hrs by CLSI broth microdilution method; settings: isolate 212648, 18 h
[6] = system: Pseudomonas aeruginosa; experiment: Selectivity index, ratio of MIC for against IMP-4 producing Pseudomonas aeruginosa isolate 209471 to MIC for against IMP-4 producing Pseudomonas aeruginosa isolate 209471 in presence of BPL
[7] = system: Escherichia coli; experiment: Antibacterial activity against extended-spectrum beta-lactamase producing Escherichia coli isolate 209285 after 18 hrs in presence of BPL by CLSI broth microdilution method; settings: isolate 209285, 18 h; in short: as §1
[8] = system: Pseudomonas aeruginosa; experiment: Antibacterial activity against IMP-4 producing Pseudomonas aeruginosa isolate 207272 after 18 hrs by CLSI broth microdilution method; settings: isolate 207272, 18 h
[9] = system: Escherichia coli; experiment: Selectivity index, ratio of MIC for against Escherichia coli isolate 210737 to MIC for Escherichia coli isolate 210737 in presence of BPL
[10] = system: Klebsiella pneumoniae; experiment: Antibacterial activity against KPC-2 producing Klebsiella pneumoniae isolate 209632 after 18 hrs in presence of BPL by CLSI broth microdilution method; settings: isolate 209632, 18 h; in short: as §1
[11] = system: Escherichia coli; experiment: Antibacterial activity against extended-spectrum beta-lactamase producing Escherichia coli isolate 208687 after 18 hrs by CLSI broth microdilution method; settings: isolate 208687, 18 h
[12] = system: Klebsiella pneumoniae; experiment: Antibacterial activity against KPC-2 producing Klebsiella pneumoniae isolate 209735 after 18 hrs by CLSI broth microdilution method; settings: isolate 209735, 18 h
[13] = system: Pseudomonas aeruginosa; experiment: Selectivity index, ratio of MIC for against IMP-4 producing Pseudomonas aeruginosa isolate 208247 to MIC for against IMP-4 producing Pseudomonas aeruginosa isolate 208247 in presence of BPL
[14] = system: Pseudomonas aeruginosa; experiment: Antibacterial activity against IMP-4 producing Pseudomonas aeruginosa isolate 208247 after 18 hrs by CLSI broth microdilution method; settings: isolate 208247, 18 h
[15] = system: Escherichia coli; experiment: Antibacterial activity against extended-spectrum beta-lactamase producing Escherichia coli isolate 208687 after 18 hrs in presence of BPL by CLSI broth microdilution method; settings: isolate 208687, 18 h; in short: as §1
[16] = system: Escherichia coli; experiment: Selectivity index, ratio of MIC for against extended-spectrum beta-lactamase producing Escherichia coli isolate 106342 to MIC for extended-spectrum beta-lactamase producing Escherichia coli isolate 106342 in presence of BPL
[17] = system: Pseudomonas aeruginosa; experiment: Antibacterial activity against IMP-4 producing Pseudomonas aeruginosa isolate 209471 after 18 hrs by CLSI broth microdilution method; settings: isolate 209471, 18 h
[18] = system: Pseudomonas aeruginosa; experiment: Antibacterial activity against IMP-4 producing Pseudomonas aeruginosa isolate 212886 after 18 hrs by CLSI broth microdilution method; settings: isolate 212886, 18 h
[19] = system: Klebsiella pneumoniae; experiment: Selectivity index, ratio of MIC for against KPC-2 producing Klebsiella pneumoniae isolate 212229 to MIC for against KPC-2 producing Klebsiella pneumoniae isolate 212229 in presence of BPL
[20] = system: Escherichia coli; experiment: Antibacterial activity against extended-spectrum beta-lactamase producing Escherichia coli isolate 106342 after 18 hrs in presence of BPL by CLSI broth microdilution method; settings: isolate 106342, 18 h; in short: as §1
[21] = system: Pseudomonas aeruginosa; experiment: Antibacterial activity against IMP-4 producing Pseudomonas aeruginosa isolate 209471 after 18 hrs in presence of BPL by CLSI broth microdilution method; settings: isolate 209471, 18 h; in short: as §1
[22] = system: Escherichia coli; experiment: Selectivity index, ratio of MIC for against extended-spectrum beta-lactamase producing Escherichia coli isolate 208687 to MIC for extended-spectrum beta-lactamase producing Escherichia coli isolate 208687 in presence of BPL
[23] = system: Klebsiella pneumoniae; experiment: Selectivity index, ratio of MIC for against KPC-2 producing Klebsiella pneumoniae isolate 212423 to MIC for against KPC-2 producing Klebsiella pneumoniae isolate 212423 in presence of BPL
[24] = system: Klebsiella pneumoniae; experiment: Antibacterial activity against KPC-2 producing Klebsiella pneumoniae isolate 212229 after 18 hrs in presence of BPL by CLSI broth microdilution method; settings: isolate 212229, 18 h; in short: as §1
[25] = system: Klebsiella pneumoniae; experiment: Antibacterial activity against KPC-2 producing Klebsiella pneumoniae isolate 212423 after 18 hrs in presence of BPL by CLSI broth microdilution method; settings: isolate 212423, 18 h; in short: as §1
[26] = system: Escherichia coli; experiment: Antibacterial activity against Escherichia coli isolate 210737 after 18 hrs in presence of BPL by CLSI broth microdilution method; settings: isolate 210737, 18 h; in short: as §1
[27] = system: Klebsiella pneumoniae; experiment: Selectivity index, ratio of MIC for against KPC-2 producing Klebsiella pneumoniae isolate 209735 to MIC for against KPC-2 producing Klebsiella pneumoniae isolate 209735 in presence of BPL
[28] = system: Klebsiella pneumoniae; experiment: Selectivity index, ratio of MIC for against KPC-2 producing Klebsiella pneumoniae isolate 212232 to MIC for against KPC-2 producing Klebsiella pneumoniae isolate 212232 in presence of BPL
[29] = system: Escherichia coli; experiment: Selectivity index, ratio of MIC for against extended-spectrum beta-lactamase producing Escherichia coli isolate 209285 to MIC for extended-spectrum beta-lactamase producing Escherichia coli isolate 209285 in presence of BPL
[30] = system: Escherichia coli; experiment: Antibacterial activity against extended-spectrum beta-lactamase producing Escherichia coli isolate 209285 after 18 hrs by CLSI broth microdilution method; settings: isolate 209285, 18 h
[31] = system: Klebsiella pneumoniae; experiment: Antibacterial activity against KPC-2 producing Klebsiella pneumoniae isolate 209632 after 18 hrs by CLSI broth microdilution method; settings: isolate 209632, 18 h
[32] = system: Pseudomonas aeruginosa; experiment: Antibacterial activity against IMP-4 producing Pseudomonas aeruginosa isolate 208247 after 18 hrs in presence of BPL by CLSI broth microdilution method; settings: isolate 208247, 18 h; in short: as §1
[33] = system: Escherichia coli; experiment: Antibacterial activity against extended-spectrum beta-lactamase producing Escherichia coli isolate 212648 after 18 hrs in presence of BPL by CLSI broth microdilution method; settings: isolate 212648, 18 h; in short: as §1
[34] = system: Pseudomonas aeruginosa; experiment: Antibacterial activity against IMP-4 producing Pseudomonas aeruginosa isolate 209321 after 18 hrs by CLSI broth microdilution method; settings: isolate 209321, 18 h
[35] = system: Pseudomonas aeruginosa; experiment: Antibacterial activity against IMP-4 producing Pseudomonas aeruginosa isolate 209321 after 18 hrs in presence of BPL by CLSI broth microdilution method; settings: isolate 209321, 18 h; in short: as §1
[36] = system: Klebsiella pneumoniae; experiment: Antibacterial activity against KPC-2 producing Klebsiella pneumoniae isolate 212232 after 18 hrs in presence of BPL by CLSI broth microdilution method; settings: isolate 212232, 18 h; in short: as §1
[37] = system: Klebsiella pneumoniae; experiment: Antibacterial activity against KPC-2 producing Klebsiella pneumoniae isolate 212229 after 18 hrs by CLSI broth microdilution method; settings: isolate 212229, 18 h
[38] = system: Escherichia coli; experiment: Antibacterial activity against extended-spectrum beta-lactamase producing Escherichia coli isolate 106342 after 18 hrs by CLSI broth microdilution method; settings: isolate 106342, 18 h
[39] = system: Klebsiella pneumoniae; experiment: Selectivity index, ratio of MIC for against KPC-2 producing Klebsiella pneumoniae isolate 209632 to MIC for against KPC-2 producing Klebsiella pneumoniae isolate 209632 in presence of BPL
[40] = system: Klebsiella pneumoniae; experiment: Antibacterial activity against KPC-2 producing Klebsiella pneumoniae isolate 212232 after 18 hrs by CLSI broth microdilution method; settings: isolate 212232, 18 h
[41] = system: Pseudomonas aeruginosa; experiment: Antibacterial activity against IMP-4 producing Pseudomonas aeruginosa isolate 212886 after 18 hrs in presence of BPL by CLSI broth microdilution method; settings: isolate 212886, 18 h; in short: as §1
[42] = system: Pseudomonas aeruginosa; experiment: Selectivity index, ratio of MIC for against IMP-4 producing Pseudomonas aeruginosa isolate 207272 to MIC for against IMP-4 producing Pseudomonas aeruginosa isolate 207272 in presence of BPL
[43] = system: Pseudomonas aeruginosa; experiment: Selectivity index, ratio of MIC for against IMP-4 producing Pseudomonas aeruginosa isolate 212886 to MIC for against IMP-4 producing Pseudomonas aeruginosa isolate 212886 in presence of BPL
[44] = system: Klebsiella pneumoniae; experiment: Antibacterial activity against KPC-2 producing Klebsiella pneumoniae isolate 212423 after 18 hrs by CLSI broth microdilution method; settings: isolate 212423, 18 h
[45] = system: Escherichia coli; experiment: Selectivity index, ratio of MIC for against extended-spectrum beta-lactamase producing Escherichia coli isolate 212648 to MIC for extended-spectrum beta-lactamase producing Escherichia coli isolate 212648 in presence of BPL

CC(C)C(O/N=C(\C(=O)N[C@@H]1C(=O)N(S(=O)(=O)O)[C@@H]1COC(=O)c1ccc(O)c(O)c1Cl)c1csc(N)n1)c1cc(=O)c(O)cn1O (stereo not given in full)
64 µg/mL: MIC [17] | MIC [21] | MIC [34]
2: Selectivity Index [1] | Selectivity Index [16] | Selectivity Index [22] | Selectivity Index [45]
4 µg/mL: MIC [2] | MIC [10] | MIC [24] | MIC [25] | MIC [36]
8: Selectivity Index [19] | Selectivity Index [27] | Selectivity Index [28] | Selectivity Index [39]
8 µg/mL: MIC [20]
16 µg/mL: MIC [15] | MIC [33] | MIC [38] | MIC [44]
1: Selectivity Index [6] | Selectivity Index [29]
> 64 µg/mL: MIC [3] | MIC [4] | MIC [8] | MIC [14] | MIC [18] | MIC [26] | MIC [32] | MIC [41]
1 - 2: Selectivity Index [9] | Selectivity Index [13] | Selectivity Index [42] | Selectivity Index [43]
32 µg/mL: MIC [5] | MIC [7] | MIC [11] | MIC [12] | MIC [30] | MIC [31] | MIC [35] | MIC [37] | MIC [40]
4: Selectivity Index [23]
